Test results published in publication PMC7746607 (Nature, 2020).

Columns and labels:
[1] = biological target: mouse KSR1-Nanoluc (KSR-bound MEK) (UniProt Q02750+Q61097); assay: NanoBRET in-cell steady-state competition with tram-bo tracer on KSR1-luc; format: binding; details: MEK1-luc vs KSR1-luc
KSR1-luc (KSR-bound MEK) = KSR1-luc (KSR-bound MEK) (UniProt Q02750+Q61097); assay: NanoBRET washout, intracellular residence time on KSR1-luc; format: binding, mouse; details: 175-minute time course, range of inhibitor concentrations, tram-bo 1 μM
MEK1-luc = MEK1-luc (Homo sapiens, UniProt Q02750); assay: NanoBRET washout, intracellular residence time on MEK1-luc; format: binding; details: 175-minute time course, tram-bo 1 μM
RET-luc = RET-luc (Homo sapiens, UniProt P07949); assay: NanoBRET control kinase dose response, RET-luc; format: binding; details: 293T cells, tram-bo or tracer K5
SRC-luc = SRC-luc (Homo sapiens, UniProt P12931); assay: NanoBRET control kinase dose response, SRC-luc; format: binding; details: 293T cells, tram-bo or tracer K4
[2] = biological target: BRAF and MEK1 interaction (Homo sapiens, UniProt Q02750); assay: IP/WB of endogenous MEK1 from HCT116 cells, BRAF pulldown; format: cell-based; details: HCT116, 200 nM, 1 hour
Outline: (§1)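 HCT116 cells were plated 48 h to ~70% confluency, then transfected (Lipofectamine 3000) with FLAG-KSR1 (2.3 μg, WT) or FLAG-BRAF (10 μg, WT). At 24 h cells got 0.1% DMSO or 200 nM test compound for 1 h, then were lysed in NP-40 buffer on ice for 30 min. 250 μg lysate was rotated 4 h at 4 °C with anti-MEK1/Protein A resin, with an IgG control. Anti-FLAG immunoblot; three independent experiments.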

[3] = biological target: KSR1 and MEK1 interaction (UniProt Q02750+Q61097); format: cell-based, mouse KSR1, human HCT116 cells; details: HCT116, wild-type KSR1, 200 nM, 1 hour
Outline: as §1

Chain of mouse KSR1-Nanoluc (KSR-bound MEK) (Q02750 whole entry): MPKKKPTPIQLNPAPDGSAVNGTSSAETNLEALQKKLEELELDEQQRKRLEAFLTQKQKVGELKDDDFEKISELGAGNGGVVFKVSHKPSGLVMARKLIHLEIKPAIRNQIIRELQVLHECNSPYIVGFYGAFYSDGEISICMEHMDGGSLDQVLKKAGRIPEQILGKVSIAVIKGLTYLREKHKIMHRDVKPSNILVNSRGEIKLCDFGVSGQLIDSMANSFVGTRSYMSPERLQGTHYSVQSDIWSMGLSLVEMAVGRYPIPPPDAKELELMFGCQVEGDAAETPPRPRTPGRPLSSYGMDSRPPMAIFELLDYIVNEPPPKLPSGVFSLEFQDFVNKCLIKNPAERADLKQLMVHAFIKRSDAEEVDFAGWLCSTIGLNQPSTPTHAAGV
Chain of mouse KSR1-Nanoluc (KSR-bound MEK) (Q61097 whole entry): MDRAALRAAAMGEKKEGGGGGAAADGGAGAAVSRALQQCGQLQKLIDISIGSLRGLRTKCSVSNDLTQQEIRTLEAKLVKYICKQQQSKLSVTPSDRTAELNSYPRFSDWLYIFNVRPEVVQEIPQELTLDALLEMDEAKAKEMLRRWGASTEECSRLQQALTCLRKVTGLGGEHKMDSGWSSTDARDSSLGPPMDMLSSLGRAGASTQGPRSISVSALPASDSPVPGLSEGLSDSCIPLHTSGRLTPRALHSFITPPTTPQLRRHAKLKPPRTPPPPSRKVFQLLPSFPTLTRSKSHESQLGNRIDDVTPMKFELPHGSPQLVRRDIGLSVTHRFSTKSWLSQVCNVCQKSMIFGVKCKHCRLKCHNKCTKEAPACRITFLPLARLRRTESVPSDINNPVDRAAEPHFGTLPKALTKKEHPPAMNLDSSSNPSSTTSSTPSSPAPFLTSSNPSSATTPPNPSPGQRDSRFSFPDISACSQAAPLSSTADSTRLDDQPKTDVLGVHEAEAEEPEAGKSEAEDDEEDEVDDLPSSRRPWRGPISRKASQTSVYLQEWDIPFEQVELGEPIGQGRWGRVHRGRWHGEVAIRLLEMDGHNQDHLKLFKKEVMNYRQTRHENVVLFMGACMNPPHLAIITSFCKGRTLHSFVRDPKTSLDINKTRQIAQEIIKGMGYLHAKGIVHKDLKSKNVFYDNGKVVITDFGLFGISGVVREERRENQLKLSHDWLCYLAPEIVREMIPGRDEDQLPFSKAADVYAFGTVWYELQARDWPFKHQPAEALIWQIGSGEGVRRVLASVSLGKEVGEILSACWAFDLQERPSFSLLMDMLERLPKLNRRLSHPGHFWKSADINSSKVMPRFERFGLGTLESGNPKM
Chain of KSR1-luc (KSR-bound MEK) (Q02750 whole entry): as the sequence (Q02750 whole entry) above
Chain of KSR1-luc (KSR-bound MEK) (Q61097 whole entry): as the sequence (Q61097 whole entry) above
Chain of MEK1-luc (Q02750 whole entry): as the sequence (Q02750 whole entry) above
Chain of BRAF and MEK1 interaction (Q02750 whole entry): as above
Chain of KSR1 and MEK1 interaction (Q02750 whole entry): as above
Chain of KSR1 and MEK1 interaction (Q61097 whole entry): as the sequence (Q61097 whole entry) above
Chain of SRC-luc (P12931 whole entry): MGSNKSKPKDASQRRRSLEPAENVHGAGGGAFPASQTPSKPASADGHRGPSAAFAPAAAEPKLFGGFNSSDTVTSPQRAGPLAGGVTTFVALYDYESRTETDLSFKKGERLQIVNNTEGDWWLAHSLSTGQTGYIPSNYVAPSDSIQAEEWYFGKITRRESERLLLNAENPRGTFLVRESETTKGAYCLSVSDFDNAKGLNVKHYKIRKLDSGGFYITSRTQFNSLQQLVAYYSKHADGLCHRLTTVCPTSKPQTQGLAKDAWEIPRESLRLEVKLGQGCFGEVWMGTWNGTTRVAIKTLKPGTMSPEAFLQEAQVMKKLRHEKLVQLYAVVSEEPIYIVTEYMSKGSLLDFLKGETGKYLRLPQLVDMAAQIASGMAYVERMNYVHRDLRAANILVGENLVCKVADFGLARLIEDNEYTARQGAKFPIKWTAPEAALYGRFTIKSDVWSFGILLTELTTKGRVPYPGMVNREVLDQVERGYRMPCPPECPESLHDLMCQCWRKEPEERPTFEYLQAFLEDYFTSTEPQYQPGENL
Chain of RET-luc (P07949 29-1114): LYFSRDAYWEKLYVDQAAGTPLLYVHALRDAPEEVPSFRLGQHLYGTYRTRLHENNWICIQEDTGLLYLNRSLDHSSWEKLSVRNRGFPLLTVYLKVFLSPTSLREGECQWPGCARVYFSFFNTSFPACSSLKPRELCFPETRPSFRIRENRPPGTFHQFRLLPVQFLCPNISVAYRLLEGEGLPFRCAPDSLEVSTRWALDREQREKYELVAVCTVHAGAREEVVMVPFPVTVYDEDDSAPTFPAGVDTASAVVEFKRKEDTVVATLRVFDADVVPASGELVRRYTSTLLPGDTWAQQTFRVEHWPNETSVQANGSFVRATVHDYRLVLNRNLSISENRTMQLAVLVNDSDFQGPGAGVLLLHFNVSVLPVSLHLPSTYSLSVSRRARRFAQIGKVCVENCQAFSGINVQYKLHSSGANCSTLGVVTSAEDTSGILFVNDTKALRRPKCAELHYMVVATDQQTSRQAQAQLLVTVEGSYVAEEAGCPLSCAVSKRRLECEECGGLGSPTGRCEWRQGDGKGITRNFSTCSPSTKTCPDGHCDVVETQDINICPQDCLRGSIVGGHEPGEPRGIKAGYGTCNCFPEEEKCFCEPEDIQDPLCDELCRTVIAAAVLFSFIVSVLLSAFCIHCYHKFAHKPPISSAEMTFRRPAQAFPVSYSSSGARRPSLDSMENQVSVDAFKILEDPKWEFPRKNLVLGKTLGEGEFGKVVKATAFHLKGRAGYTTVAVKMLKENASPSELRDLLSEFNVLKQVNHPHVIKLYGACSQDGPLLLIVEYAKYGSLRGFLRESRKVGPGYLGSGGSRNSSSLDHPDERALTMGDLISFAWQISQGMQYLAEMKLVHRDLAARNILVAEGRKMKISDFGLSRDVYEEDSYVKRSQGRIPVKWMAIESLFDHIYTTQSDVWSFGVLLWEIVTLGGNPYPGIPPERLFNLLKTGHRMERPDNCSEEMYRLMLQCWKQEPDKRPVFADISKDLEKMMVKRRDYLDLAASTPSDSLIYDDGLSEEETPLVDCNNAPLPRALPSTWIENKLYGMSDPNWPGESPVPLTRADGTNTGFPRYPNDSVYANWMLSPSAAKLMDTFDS

SMILES	difference in potency (IC50) between KSR1-luc and MEK1-luc [1]	dissociation after washout on KSR1-luc (BRET signal recovery) (KSR1-luc (KSR-bound MEK))	dissociation after washout on MEK1-luc (MEK1-luc)	dose response on RET-luc (RET-luc)	dose response on SRC-luc (SRC-luc)	co-immunoprecipitation of BRAF via endogenous MEK [2]	co-immunoprecipitation of KSR1 via endogenous MEK [3]
O=C(c1ccc(F)c(F)c1Nc1ccc(I)cc1F)N1CC(O)([C@@H]2CCCCN2)C1 [cobimetinib, Cobimetinib]	~ 20 fold	dissociated more readily	dissociated more readily	–	–	–	–
CC(=O)Nc1cccc(-n2c(=O)n(C3CC3)c(=O)c3c(Nc4ccc(I)cc4F)n(C)c(=O)c(C)c32)c1 [trametinib, Trametinib]	–	–	–	no discernible dose response	no discernible dose response	diminished binding of BRAF	sustained pulldown of KSR1
